Measured values taken from ChEMBL document CHEMBL3112405, “A-ring modified betulinic acid derivatives as potent cancer preventive agents” (Bioorg Med Chem Lett, 2014).

Tests used:
[1] = Chemopreventive activity in human Raji cells assessed as molar ratio of compound required to inhibit 50% of control of inhibition of TPA-induced EBV-early antigen activation after 48 hrs by immunofluorescence analysis; type: cell-based, human gammaherpesvirus 4
Method in brief: (§1)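 Raji cells (EBV genome-carrying, virus non-producer; cultured in RPMI-1640 with 10% FBS) incubated 48 h at 37 °C with n-butyric acid (4 mM), TPA ([…] = 20 ng) and test compounds in DMSO. EBV-EA positive cells were detected by indirect immunofluorescence with NPC patient serum, counting ≥500 cells, triplicate. Results were expressed relative to the butyric acid+TPA control (100%). Viability was checked by Trypan blue.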

Raji [2] = assay: Chemopreventive activity in human Raji cells assessed as inhibition of TPA-induced EBV-early antigen activation by measuring EBV-EA positive cells at 500 molar ratio/20 ng/ml of TPA after 48 hrs by immunofluorescence analysis; type: cell-based; set-up: scale not given: the % may be the effect or the level left; conditions: human gammaherpesvirus 4
Method in brief: (§2)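 Raji cells (EBV genome-carrying, Burkitt's lymphoma-derived, virus non-producer), grown in RPMI-1640 with 10% FBS. Cells were incubated 48 h at 37 °C with n-butyric acid (4 mM), TPA ([…] = 20 ng, in DMSO) and test compound in DMSO at 10–1000 mol ratio/TPA. EBV-EA-positive cells were detected by indirect immunofluorescence using NPC patient serum, with at least 500 cells counted. Triplicates were run, expressed relative to the butyrate+TPA control (100%). Viability was checked by Trypan blue.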

Raji [3] = assay: Chemopreventive activity in human Raji cells assessed as inhibition of TPA-induced EBV-early antigen activation by measuring EBV-EA positive cells at 10 molar ratio/20 ng/ml of TPA after 48 hrs by immunofluorescence analysis; type: cell-based; set-up: scale not given: the % may be the effect or the level left; conditions: human gammaherpesvirus 4; method in brief: as §1
Raji [4] = assay: Chemopreventive activity in human Raji cells assessed as inhibition of TPA-induced EBV-early antigen activation by measuring EBV-EA positive cells at 100 molar ratio/20 ng/ml of TPA after 48 hrs by immunofluorescence analysis; type: cell-based; set-up: scale not given: the % may be the effect or the level left; conditions: human gammaherpesvirus 4; method in brief: as §2
Raji [5] = assay: Chemopreventive activity in human Raji cells assessed as inhibition of TPA-induced EBV-early antigen activation by measuring EBV-EA positive cells at 1000 molar ratio/20 ng/ml of TPA after 48 hrs by immunofluorescence analysis relative to control; type: cell-based; set-up: scale not given: the % may be the effect or the level left; conditions: human gammaherpesvirus 4; method in brief: as §2
Mus musculus [6] = organism: Mus musculus; assay: Inhibition of DMBA-TPA-induced carcinogenesis in mouse skin assessed as reduction of number of papilloma at 85 nmol after 8 weeks relative to control; type: functional; set-up: scale not given: the % may be the effect or the level left
Method in brief: (§3)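 Two-stage mouse skin model. Initiation used DMBA (390 nmol). Promotion used TPA (1.7 nmol) twice weekly, starting 1 week after initiation. Test compound (85 nmol) was given with TPA. Papilloma incidence (% of mice bearing papillomas) and average papillomas per mouse were monitored over 20 weeks against a TPA-alone control.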

Mus musculus [7] = organism: Mus musculus; assay: Inhibition of DMBA-TPA-induced carcinogenesis in mouse skin assessed as reduction of number of papilloma at 85 nmol after 11 weeks relative to control; type: functional; set-up: scale not given: the % may be the effect or the level left; method in brief: as §3

CC(=O)NCCCCCCCNC(=O)[C@]12CC[C@@H](C(C)C)[C@@H]1[C@H]1CC[C@@H]3[C@@](C)(CCC(=O)O)[C@H](C(C)CO)CC[C@@]3(C)[C@]1(C)CC2 (stereo partly drawn)
IC50 [1]: 471 molar ratio
Activity (Raji [2]): 52.1%
Activity (Raji [3]): 100%
Activity (Raji [4]): 77.5%
Activity (Raji [5]): 6.6%

C=C(C)[C@@H]1CC[C@]2(C)[C@H](CC[C@@H]3[C@H]4[C@H](C(C)C)CC[C@]4(C(=O)NCCCCCCCNC(C)=O)CC[C@]32C)[C@@]1(C)CCC(=O)O
IC50 [1]: 460 molar ratio
Activity (Raji [2]): 50.2%
Activity (Raji [3]): 100%
Activity (Raji [4]): 76.3%
Activity (Raji [5]): 6.7%

COC(=O)CC[C@]1(C)[C@H]2CC[C@@H]3[C@H]4[C@H](C(C)C)CC[C@]4(C(=O)O)CC[C@@]3(C)[C@]2(C)CC[C@H]1C(C)COC(C)=O (stereo partly drawn)
IC50 [1]: 335 molar ratio
Activity (Raji [2]): 33.8%
Activity (Raji [3]): 98.2%
Activity (Raji [4]): 68.8%
Activity (Raji [5]): 0%

C=C(C)[C@@H]1CC[C@]2(C)[C@H](CC[C@@H]3[C@H]4[C@H](C(C)C)CC[C@]4(C(=O)O)CC[C@]32C)[C@@]1(C)CCC(=O)OC
IC50 [1]: 311 molar ratio
Activity (Raji [2]): 29.1%
Activity (Raji [3]): 94.2%
Activity (Raji [4]): 66.9%
Activity (Raji [5]): 0%

C=C(C)[C@@H]1CC[C@]2(C)[C@H](CC[C@@H]3[C@H]4[C@H](C(C)C)CC[C@]4(C(=O)NCCCCCCCNC(C)=O)CC[C@]32C)[C@@]1(C)CCC(=O)OC
IC50 [1]: 479 molar ratio
Activity (Raji [2]): 54.4%
Activity (Raji [3]): 100%
Activity (Raji [4]): 77.2%
Activity (Raji [5]): 7.1%

CC(=O)NCCCCCCCNC(=O)[C@]12CC[C@@H](C(C)C)[C@@H]1[C@H]1CC[C@@H]3[C@@](C)(CCC(=O)O)[C@H](C(C)COC(=O)CC(C)(C)C(=O)O)CC[C@@]3(C)[C@]1(C)CC2 (stereo partly drawn)
IC50 [1]: 501 molar ratio
Activity (Raji [2]): 57.2%
Activity (Raji [3]): 100%
Activity (Raji [4]): 81.3%
Activity (Raji [5]): 11.3%

C=C(C)[C@@H]1CC[C@]2(C(=O)O)CC[C@]3(C)[C@H](CC[C@@H]4[C@@]5(C)CC[C@H](OC(=O)CC(C)(C)C(=O)O)C(C)(C)[C@@H]5CC[C@]43C)[C@@H]12 [BEVIRIMAT]
IC50 [1]: 396 molar ratio
Activity (Raji [2]): 36.1%
Activity (Raji [4]): 74.2%
Activity (Raji [5]): 6.1%

CC(=O)NCCCCCCCNC(=O)[C@]12CC[C@@H](C(C)C)[C@@H]1[C@H]1CC[C@@H]3[C@@]4(C)CCC(=O)OC(C)(C)[C@@H]4CC[C@@]3(C)[C@]1(C)CC2
IC50 [1]: 523 molar ratio
Activity (Raji [2]): 61.4%
Activity (Raji [3]): 100%
Activity (Raji [4]): 83.2%
Activity (Raji [5]): 15.3%

C=C(C)[C@@H]1CC[C@]2(C)[C@H](CC[C@@H]3[C@H]4[C@H](C(C)C)CC[C@]4(C(=O)O)CC[C@]32C)[C@@]1(C)CCC(=O)O
IC50 [1]: 295 molar ratio
Activity (Mus musculus [6]): 0%
Activity (Raji [2]): 26.6%
Activity (Raji [3]): 91.6%
Activity (Raji [4]): 65.1%
Activity (Mus musculus [7]): 10%
Activity (Raji [5]): 0%

COC(=O)CC[C@]1(C)[C@H]2CC[C@@H]3[C@H]4[C@H](C(C)C)CC[C@]4(C(=O)O)CC[C@@]3(C)[C@]2(C)CC[C@H]1C(C)COC(=O)CC(C)(C)C(=O)O (stereo partly drawn)
IC50 [1]: 386 molar ratio
Activity (Raji [2]): 36.4%
Activity (Raji [3]): 100%
Activity (Raji [4]): 71.3%
Activity (Raji [5]): 3.7%

COc1cc(/C=C/C(=O)CC(=O)/C=C/c2ccc(O)c(OC)c2)ccc1O [CURCUMIN]
IC50 [1]: 341 molar ratio
Activity (Raji [2]): 22.8%
Activity (Raji [3]): 100%
Activity (Raji [4]): 81.7%
Activity (Raji [5]): 0%

COC(=O)CC[C@]1(C)[C@H]2CC[C@@H]3[C@H]4[C@H](C(C)C)CC[C@]4(C(=O)NCCCCCCCNC(C)=O)CC[C@@]3(C)[C@]2(C)CC[C@H]1C(C)COC(C)=O (stereo partly drawn)
IC50 [1]: 490 molar ratio
Activity (Raji [2]): 56%
Activity (Raji [3]): 100%
Activity (Raji [4]): 79.4%
Activity (Raji [5]): 7.8%

COC(=O)CC[C@]1(C)[C@H]2CC[C@@H]3[C@H]4[C@H](C(C)C)CC[C@]4(C(=O)O)CC[C@@]3(C)[C@]2(C)CC[C@H]1C(C)CO (stereo partly drawn)
IC50 [1]: 323 molar ratio
Activity (Mus musculus [6]): 0%
Activity (Raji [2]): 31.6%
Activity (Raji [3]): 96.3%
Activity (Raji [4]): 68.1%
Activity (Mus musculus [7]): 10%
Activity (Raji [5]): 0%
